Assay results taken from ChEMBL document CHEMBL1141657, “Synthesis, structure elucidation and identification of antitumoural properties of novel fused 1,2,4-triazine aryl derivatives” (Eur J Med Chem, 2008).

Assays:
[1] = Cytotoxicity against HSF cells assessed as cell viability at 1 uM after 24 hrs by MTT assay relative to control; assay type: cell-based; details: human, read-out: Activity
Method in brief: (§1)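 Normal human skin fibroblasts (HSF, primary line) were exposed to DMSO-dissolved compound for 24 h. Viability was read by MTT tetrazolium reduction and expressed against untreated control set at 100%.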

[2] = Cytotoxicity against HSF cells assessed as cell viability at 100 uM after 24 hrs by MTT assay relative to control; assay type: cell-based; details: human, read-out: Activity; method in brief: as §1
[3] = test system: Jurkat; assay: Cytotoxicity against human Jurkat cells assessed as cell viability at 1 uM after 24 hrs by MTT assay relative to control; assay type: functional; details: read-out: Activity
Method in brief: (§2)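 Jurkat T-cell leukaemia line grown in RPMI 1640 with 10% FBS, 2 mM L-glutamine and gentamycin at 37 °C, 5% CO2, kept in log phase. Compounds were dissolved in DMSO and applied for 24 h. Cells were washed in HEPES-buffered medium (pH 7.4) and given MTT at 0.5 mg/mL for 45 min at 37 °C. Formazan was dissolved in DMSO and read at 570 nm. Viability is % of control, from three independent measurements.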

[4] = Cytotoxicity against HSF cells assessed as cell viability at 50 uM after 24 hrs by MTT assay relative to control; assay type: cell-based; details: human, read-out: Activity; method in brief: as §1
[5] = test system: Jurkat; assay: Cytotoxicity against human Jurkat cells assessed as cell viability at 100 uM after 24 hrs by MTT assay relative to control; assay type: functional; details: read-out: Activity; method in brief: as §2
[6] = test system: Jurkat; assay: Cytotoxicity against human Jurkat cells assessed as cell viability at 50 uM after 24 hrs by MTT assay relative to control; assay type: functional; details: read-out: Activity; method in brief: as §2
[7] = test system: Jurkat; assay: Cytotoxicity against human Jurkat cells assessed as decrease in cell viability after 24 hrs by MTT assay; assay type: functional, cell-based
Method in brief: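 Jurkat cells grown in RPMI 1640/10% FBS at 37 °C, 5% CO2, with 24 h exposure to DMSO-dissolved compound. Read-out was MTT reduction: 0.5 mg/mL in HEPES-buffered medium for 45 min, formazan in DMSO, absorbance at 570 nm. IC50 was taken from 24 h dose–survival curves.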

[8] = test system: SiHa; assay: Growth inhibition of human SiHa cells assessed as BrdU incorporation at 183.6 uM after 72 hrs by spectrophotometry; assay type: functional; details: read-out: GI
Method in brief: (§3)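 Cells were seeded at 10⁴ cells/mL and preincubated. Compounds were dissolved in DMSO and added at two fixed concentrations, then incubated for 72 h. End-point was BrdU labelling with ELISA detection, read spectrophotometrically. Result is % growth inhibition versus untreated controls. Triplicates.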

[9] = Growth inhibition of human LS180 cells assessed as BrdU incorporation at 36.7 uM after 72 hrs by spectrophotometry; assay type: functional; details: LS180, 72 h, read-out: GI; method in brief: as §3
[10] = Growth inhibition of HSF cells assessed as BrdU incorporation at 36.7 uM after 72 hrs by spectrophotometry; assay type: cell-based; details: human, read-out: GI; method in brief: as §3
[11] = test system: T47D; assay: Growth inhibition of human T47D cells assessed as BrdU incorporation after 72 hrs by spectrophotometry; assay type: functional, cell-based
Method in brief: (§4)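 Cancer cells were seeded at 10⁴ cells/mL, preincubated, then exposed for 72 h to DMSO-dissolved compound. Growth was read by BrdU labelling with ELISA spectrophotometry. IC50 was taken from 72 h dose–survival curves. Triplicates.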

[12] = test system: T47D; assay: Growth inhibition of human T47D cells assessed as BrdU incorporation at 36.7 uM after 72 hrs by spectrophotometry; assay type: functional; details: read-out: GI
Method in brief: (§5)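 Each cell line was seeded at 10⁴ cells per mL and preincubated. Test agents were dissolved in DMSO, added at two examined concentrations (10 and 50 per mL by mass), and incubated for 72 h. The end-point was BrdU labeling and detection kit III read on an ELISA reader. Percent growth inhibition was calculated against untreated controls, in triplicate.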

[13] = Growth inhibition of HSF cells assessed as BrdU incorporation at 183.6 uM after 72 hrs by spectrophotometry; assay type: cell-based; details: human, read-out: GI; method in brief: as §3
[14] = test system: SiHa; assay: Growth inhibition of human SiHa cells assessed as BrdU incorporation after 72 hrs by spectrophotometry; assay type: functional, cell-based; method in brief: as §4
[15] = Growth inhibition of human LS180 cells assessed as BrdU incorporation at 183.6 uM after 72 hrs by spectrophotometry; assay type: functional; details: LS180, 72 h, read-out: GI; method in brief: as §3
[16] = test system: SiHa; assay: Growth inhibition of human SiHa cells assessed as BrdU incorporation at 36.7 uM after 72 hrs by spectrophotometry; assay type: functional; details: read-out: GI; method in brief: as §3
[17] = Growth inhibition of human LS180 cells assessed as BrdU incorporation after 72 hrs by spectrophotometry; assay type: functional, cell-based; details: LS180, 72 h; method in brief: as §4
[18] = test system: T47D; assay: Growth inhibition of human T47D cells assessed as BrdU incorporation at 183.6 uM after 72 hrs by spectrophotometry; assay type: functional; details: read-out: GI; method in brief: as §5
[19] = Growth inhibition of african green monkey Vero cells assessed as BrdU incorporation at 183.6 uM after 72 hrs by spectrophotometry; assay type: cell-based; details: chlorocebus sabaeus, read-out: GI; method in brief: as §3
[20] = test system: Vero; assay: Growth inhibition of african green monkey Vero cells assessed as BrdU incorporation at 36.7 uM after 72 hrs by spectrophotometry; assay type: cell-based; details: chlorocebus sabaeus; method in brief: as §3
[21] = test system: Mus musculus; assay: Neurotoxicity in ip dosed Swiss albino mouse assessed as impair in motor coordination at 0.1 LD50 concentration by rotarod test; assay type: toxicity, organism-based; details: in vivo
Method in brief: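 Male Albino Swiss mice (20-25 g), housed 8-10 per cage at 20 ± 1 °C on a 12/12 h light-dark cycle with food and water ad libitum. Randomized groups of 10. Compound given i.p. as a suspension in 3% Tween 80 at 10 mL kg^-1; controls received the same volume of vehicle. Tests run 8 a.m.-3 p.m.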

| Structure (SMILES) | viability at 24 h, 1 µM [1] [%] | viability at 24 h, 100 µM [2] [%] | viability at 1 µM [3] [%] | viability at 24 h, 50 µM [4] [%] | viability at 100 µM [5] [%] | viability at 50 µM [6] [%] | IC50 [7] [µM] | IC50 [11] [µM] | IC50 [14] [µM] | IC50 [17] [µM] | Activity [21] | also measured |
| --- | --- | --- | --- | --- | --- | --- | --- | --- | --- | --- | --- | --- |
| CCOC(=O)c1nnc2n(c1=O)CCN2c1ccc(OC)cc1 | 104 | 97 | 118 | 100 | 110 | 110 |  |  |  |  |  |  |
| NNC(=O)c1nnc2n(c1=O)CCN2c1ccccc1 | 82 | 82 | 89 | 83 | 33 | 82 | 85.5 | > 100 | > 100 | > 100 | Non-toxic | inhibition of growth at 183.6 µM [8]: 0%; inhibition of growth at 36.7 µM [9]: 0%; inhibition at 72 h, 36.7 µM [10]: 16%; inhibition of growth at 36.7 µM [12]: 4%; inhibition at 72 h, 183.6 µM [13]: 20%; inhibition of growth at 183.6 µM [15]: 15%; inhibition of growth at 36.7 µM [16]: 0%; inhibition of growth at 183.6 µM [18]: 9%; inhibition at 72 h, 183.6 µM [19]: 0%; growth inhibition (GI) [20]: 2% |
| CCOC(=O)c1nnc2n(c1=O)CCN2c1ccc(Cl)c(Cl)c1 | 102 | 85 | 91 | 84 | 23 | 28 | 32.2 | > 100 | > 100 | > 100 | Non-toxic |  |
| CCOC(=O)c1nnc2n(c1=O)CCN2c1ccc(C)cc1 | 91 | 82 | 83 | 87 | 93 | 89 |  |  |  |  |  |  |
